{"data": "Results pooled from the literature", "target": "Serine/threonine-protein kinase MARK2 (MARK2, Homo sapiens, UniProt Q7KZI7)"}
{"Compound": "COc1ccc2cc(OCC3(C(=O)O)CN(C(=O)c4ccc(F)cc4)C3)ccc2c1", "test": "cell-free assay, competition with immobilised ligand", "setting": "1 µM", "remaining binding [%]": 91}
{"Compound": "F[C@@H]1CCN(c2nccc(-c3cnn4ncccc34)n2)C1", "test": "binding", "setting": "1 µM", "remaining binding [%]": 100}
{"Compound": "C[C@H](NC(=O)c1cnc2n1[C@](C)(Cc1ccc(C#N)cc1)C(=O)N2c1cc(Cl)c(F)c(Cl)c1)C(=O)NC1(c2ccccn2)CC1", "test": "cell-free assay, competition with immobilised ligand", "setting": "1 µM", "remaining binding [%]": 100}
{"Compound": "O=C(NCC1CCOCC1)c1n[nH]cc1NC(=O)c1c(F)cccc1F", "test": "binding, competition with immobilised ligand", "setting": "1 µM", "remaining binding [%]": 71}
{"Compound": "C[C@H]1CCN(c2nccc(-c3cnn4ncccc34)n2)C1", "test": "binding", "setting": "1 µM", "remaining binding [%]": 100}
{"Compound": "COc1cnc(Nc2cccc(S(N)(=O)=O)c2)nc1N1CCN(c2ccccc2)C(=O)C1", "test": "binding, competition with immobilised ligand", "setting": "1 µM", "remaining binding [%]": 100}
{"Compound": "C[C@H](c1ccc(F)cc1)N(Cc1cccc(C(=O)O)c1)C(=O)c1cnc2ccccc2c1", "test": "cell-free assay, competition with immobilised ligand", "setting": "1 µM", "remaining binding [%]": 80}
{"Compound": "C=CC(=O)N1CCC(C(=O)NCC(=O)N2CCN(c3nc(-c4cnc(N)nc4C(F)F)nc(N4CCOCC4)n3)CC2)CC1", "test": "binding, competition with immobilised ligand", "setting": "1 µM", "remaining binding [%]": 90}
{"Compound": "CCN1CCN(Cc2ccc(C(=O)Nc3ccc(C)c(Oc4ccc5c(c4)CC(=O)N5)c3)cc2C(F)(F)F)CC1", "test": "binding, competition with immobilised ligand", "setting": "1 µM", "remaining binding [%]": 100}
{"Compound": "N[C@@H]1CCN(c2nccc(-c3cnn4ncccc34)n2)C1", "test": "binding", "setting": "1 µM", "remaining binding [%]": 100}
{"Compound": "O=C(NCCCN1CCOCC1)c1ccc(Nc2ncc(Cl)c(-c3ccc(Cl)s3)n2)cc1", "test": "binding, competition with immobilised ligand", "setting": "1 µM", "remaining binding [%]": 74}
{"Compound": "FC(F)(F)Oc1cccc(-c2cnc3ccc(-c4ccncc4)nn23)c1", "test": "cell-free assay, competition with immobilised ligand", "setting": "5 µM", "remaining binding [%]": 64}
{"Compound": "O=C(NCCCN1CCOCC1)c1ccc(Nc2nccc(-c3cc4ccccc4s3)n2)cc1", "test": "binding, competition with immobilised ligand", "setting": "1 µM", "remaining binding [%]": 81}
{"Compound": "COc1ncc2cc3ccccc3nc2c1C#N", "test": "cell-free assay, competition with immobilised ligand", "setting": "5 µM", "remaining binding [%]": 97}
{"Compound": "CN(C)c1nccc(-c2cnc3ncccn23)n1", "test": "binding", "setting": "1 µM", "remaining binding [%]": 100}
{"Compound": "COc1cccc(CNC(=O)c2nc3scc(COCc4ccc(C(=O)O)cc4)c3c(=O)[nH]2)c1", "test": "cell-free assay, competition with immobilised ligand", "setting": "1 µM", "remaining binding [%]": 100}
{"Compound": "CN(C)c1ncc(F)c(-c2cnn3ncccc23)n1", "test": "binding", "setting": "1 µM", "remaining binding [%]": 72}
{"Compound": "O=C(O)[C@@H]1[C@@H](Cn2nnc3ccccc3c2=O)CC[C@H]1C(=O)c1ccc(OCCC2CCOCC2)cc1", "test": "cell-free assay, competition with immobilised ligand", "setting": "1 µM", "remaining binding [%]": 100}
{"Compound": "Cc1cnn2ncc(-c3ccnc(N(C)C)n3)c2c1", "test": "binding", "setting": "1 µM", "remaining binding [%]": 100}
{"Compound": "Cc1cnc(Nc2ccc(C(=O)N3CCC(N4CCCC4)CC3)cc2)nc1-c1cc2ccccc2s1", "test": "binding, competition with immobilised ligand", "setting": "1 µM", "remaining binding [%]": 68}
{"Compound": "c1cnn2ncc(-c3ccnc(N4CCC45COC5)n3)c2c1", "test": "binding", "setting": "1 µM", "remaining binding [%]": 63}
{"Compound": "C[C@@]1(Cc2ccc(C#N)cc2)C(=O)N(c2cc(Cl)cc(Cl)c2)c2ncc(C(=O)NC3(c4nc(C5CCC5)no4)CC3)n21", "test": "cell-free assay, competition with immobilised ligand", "setting": "1 µM", "remaining binding [%]": 85}
